From PubChem
tolC growth inh – growth inhibitors of E. coli BW25113 tolC mutant; 65,000 tested, 2.2% active; OD615; growth inhibition, % at 10 µM (by protocol); AID 573;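 active = growth inhibition at or above a cutoff equal to the mean over every tested compound plus 3 SD, cut at about 60% in these data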;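 also: growth measured after 20 h incubation at 37 °C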
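Test system: tolC-deleted E. coli BW25113; medium: LB with kanamycin 50 µg/mL; compound: single-point testing at 10 µM; incubation: 20 h compound exposure of bacteria at 37 °C; signal: OD at 615 nm; evaluation: growth inhibition in percent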
PostGolgi ctrl – growth of the yeast control strain, post-Golgi counter-screen; efflux-deficient yeast background strain, growth absorbance A615, 16 h; inhibition, % at 10 µM; 98,000 tested, 5% active
Cav3 T inh – human Cav3.2 channel inhibition, primary screen; O95180; B-score at 10 µM; AID 449739; 100,000 tested, 4% active; Cav3.2-expressing cells, Fluo-4 calcium fluorescence FDSS; active compounds read low;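 active = single-dose well whose peak fluorescence ratio is a statistical outlier from its plate by either plate-standardised score or position-corrected B-score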
Ecoli WT expand – blocks growth of wild type E. coli BW25113 | OD600 absorbance | growth inhibition, % at 100 µM | 98,000 tested, 0.15% active;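 active = growth inhibition above about 50% at one test dose, limit read from the data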;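 also: growth measured after 20 h incubation at 37 °C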
PostGolgi yeast – growth inhibition of a yeast mutant, post-Golgi transport screen. inhibition, % at 10 µM. 98,000 tested, 0.9% active. AID 739. post-Golgi transport phenotypic cell assay;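 also: yeast cells grown in 1536-well plates; yeast grown about 18 h at 30C before absorbance read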
Starred values were filed as active, the others as inactive; / = no result shown. Shown are actives, neighbours in structure and some others; about 8.4% of the full set was active somewhere. Rule as the data show it, unless noted: active = inhibition above about 30%; inactive = the rest.

SMILES | tolC growth inh | PostGolgi ctrl | Cav3 T inh | Ecoli WT expand | PostGolgi yeast
CCCn1c(SCC(=O)NC(C)C23CC4CC(CC(C4)C2)C3)n[nH]c1=O (configuration not stated) | / | 38* | 0.53 | 2 | -2
O=C(O)CCS(=O)(=O)c1nc(-c2cccs2)cc(C(F)(F)F)n1 | / | 16 | 1.1 | 13 | 4
CCn1c(=O)c(C(=O)Nc2nc3ccccc3[nH]2)c(O)c2ccccc21 | 6 | 98* | 0.03 | 1 | 104*
C=CCN1C(=O)N(/C=C/C)c2cccc3cccc1c23 | 20 | 30* | -5* | 4 | 4
COc1ccc(-n2c(Cc3cccn3C)nnc2SCC(=O)Nc2cccc(F)c2)cc1 | 15 | 6 | -4.5* | -8 | 16
CCn1cc(/C=N\NC(=O)c2ccc3c(c2)c(C)c(C)n3Cc2ccccc2)c(C)n1 | / | 23 | -6.6* | -7 | -8
O=C(CCSc1nc(-c2ccco2)cc(C(F)(F)F)n1)Nc1ccc2c(c1)OCO2 | 30 | 21 | -5.7* | -2 | 0
O=C(CN1CCCCC1)Nc1ccc(S(=O)(=O)N2CCCCCC2)cc1 | 1 | 1 | 0.62 | 9 | 11
CN(Cc1ccccc1)C(=O)CCSc1nc(-c2ccc3c(c2)OCO3)cc(C(F)(F)F)n1 | / | / | -6.8* | / | /
C[C@H](NC(=O)c1nc[nH]c1C(=O)NCCCCCNC(=O)OC(C)(C)C)C(=O)OCc1ccccc1 | / | / | -0.48 | / | /
CCOc1ccc(N(CC(=O)Nc2ccc(C)c(C)c2)S(=O)(=O)c2c(C)noc2C)cc1 | 61* | 25 | -4.9* | -18 | 4
O=C(NCc1ccccc1)NC1(C(=O)N2CCN(c3ccccc3)CC2)CCCCC1 | -4 | 2 | 1.2 | 5 | 2
COc1ccc(C2/C(=C(\O)c3ccc4c(c3)OCCO4)C(=O)C(=O)N2CCCN(C)C)c(OC)c1 (configuration not stated) | -18 | / | 0.16 | / | /
CCOC(=O)c1nnn(-c2nonc2N)c1CSc1ccccn1 | 21 | 8 | -0.12 | -8 | -6
Cc1ccc2cc(C(c3nnnn3C3CCCC3)N(Cc3ccco3)Cc3cccs3)c(=O)[nH]c2c1 (configuration not stated) | / | 13 | -2.4 | -17 | -2
CCCC(c1nnnn1C1CCCC1)N1CCN(c2ccccc2F)CC1 (configuration not stated) | 5 | 67* | -4.3 | -7 | 19
CCn1nccc1C(=O)Nc1ccc(Cl)cc1Cl | 0 | 32* | -0.38 | 9 | 9
Cc1ccc(C(=O)c2coc3ccc(O)c(Cl)c23)cc1 | / | 18 | -5.2* | 18 | 0
CNc1nc(SCc2ccc(C)cc2)nc2c1CCCC2 | / | 33* | -6* | -1 | 10
Cc1cc(C)nc(N2CCCC(C(=O)Nc3nc4ccc(S(C)(=O)=O)cc4s3)C2)n1 (configuration not stated) | 59 | 34* | -1.1 | -8 | -3
COc1ccc(C2NC(=O)c3sc(=S)n(-c4ccccc4)c3N2)cc1 (configuration not stated) | / | 4 | -8.4* | 0 | 2
CC1Cc2ccccc2N1C(=O)C1CCCN(S(=O)(=O)c2cccc3nsnc23)C1 (configuration not stated) | 37 | 12 | -0.76 | -13 | -2
O=[N+]([O-])c1cc(C(F)(F)F)ccc1NCCNC(=S)Nc1ccc(Cl)cc1 | / | 91* | 0.044 | 3 | 82*
Cn1nccc1C(=O)OCC(=O)Nc1nc(-c2ccccc2)cs1 | 26 | -8 | -3.8* | -5 | 8
CCN1c2cccc3cccc(c23)S1(=O)=O | / | -5 | / | -2 | -11
SMILES | tolC growth inh | PostGolgi ctrl | Cav3 T inh | Ecoli WT expand | PostGolgi yeast
O=C1CSC(c2cn(-c3ccccc3)nc2-c2cccs2)N1CC1CCCO1 (configuration not stated) | 14 | 20 | -5* | -10 | -14
Cc1ccccc1CS(=O)(=O)c1nnc([C@H](CC(C)C)NC(=O)OC(C)(C)C)o1 | -1 | 45* | -1.1 | 12 | 41*
O=C(NCCNCCO)C1(C(F)(F)F)C/C(=C\CCO)CCCO1 (configuration not stated) | / | / | 0.55 | / | /
C#CCSc1nnc(-c2ccc(C)cc2)o1 | / | / | 0.24 | / | /
C/C(CCc1oc2c(Br)cc(Br)cc2c1-c1ccc(C)o1)=N\O | / | / | 0.79 | / | /
COc1ccc(-c2cc(C(=O)N3CC4(C)CC3CC(C)(C)C4)no2)cc1OC (configuration not stated) | 71* | 16 | -2 | -6 | 7
Cc1ccc(-c2cn(S(=O)(=O)c3cccc4nsnc34)nc2N)cc1 | 53 | 23 | -7.8* | -15 | 48*
Nc1nc(CN2CCN(c3ccccc3F)CC2)nc(Nc2ccccc2)n1 | 16 | 1 | -1.2 | 11 | 0
CCc1ccc(NC(=O)Nc2cccs2)cc1 | 30 | 12 | -0.089 | 11 | 4
c1ccc(-c2onc3cc4c(cc23)OCCO4)cc1 | 3 | 13 | -1.4 | 14 | 2
O=C(Cc1ccccc1)NCC1COc2ccccc2O1 (configuration not stated) | / | / | -1.6 | / | /
Cc1cc(N2CCC(C)CC2)nc2cccc(O)c12 | / | 3 | -2.2 | 15 | 1
